# In ChEMBL document CHEMBL1671683, “Activity of linezolid in an in vitro pharmacokinetic-pharmacodynamic model using different dosages and Staphylococcus aureus and Enterococcus faecalis strains with and without a hypermutator phenotype” (Antimicrob Agents Chemother, 2010):
# Experiments:
# Staphylococcus aureus [1] = assay: Bactericidal activity against 1 hr peripheral compartment culture samples of Staphylococcus aureus RN4220 MutS2 in two-compartment pharmacokinetic/pharmacodynamic model assessed as effect on bacterial count at 600 mg, bid administered as 0.5 hr infusion; assay type: functional
# Method in brief: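 Two-compartment hollow-fibre model in cation-adjusted, protein-free MH broth, 37°C. Linezolid given as simulated 0.5-h infusion twice daily. Inoculum grown 18 h, concentrated 50-fold and placed in the peripheral compartment 3 h before t0. Peripheral samples at set times counted by dilution plating. First 10-fold dilution not plated, limiting detection to 2–3 log10 CFU/ml. Δlog CFU/ml taken from t0 count. Duplicates.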
# Staphylococcus aureus [2] = assay: Bactericidal activity against 2 hrs peripheral compartment culture samples of Staphylococcus aureus RN4220 MutS2 in two-compartment pharmacokinetic/pharmacodynamic model assessed as effect on bacterial count at 600 mg, bid administered as 0.5 hr infusion; assay type: functional
# Method in brief: (§1)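 An 18-h culture concentrated 50-fold was injected into the peripheral compartment 3 h pre-sampling (~10^8 CFU/ml E. faecalis, 10^9 S. aureus). Counts came from dilution plating (detection limit 2–3 log10 CFU/ml), expressed as Δlog CFU/ml from treatment start. Run in duplicate.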
# Staphylococcus aureus [3] = assay: Bactericidal activity against 48 hrs peripheral compartment culture samples of Staphylococcus aureus RN4220 MutS2 in two-compartment pharmacokinetic/pharmacodynamic model assessed as effect on bacterial count at 600 mg, bid administered as 0.5 hr infusion; assay type: functional; method in brief: as §1
# Enterococcus faecalis [4] = assay: Bactericidal activity against 24 hrs peripheral compartment culture samples of Enterococcus faecalis ATCC 29212 in two-compartment pharmacokinetic/pharmacodynamic model assessed as effect on bacterial count at 200 mg, bid administered as 0.5 hr infusion; assay type: functional; method in brief: as §1
# Enterococcus faecalis [5] = assay: Bactericidal activity against 12.5 hrs peripheral compartment culture samples of Enterococcus faecalis ATCC 29212 in two-compartment pharmacokinetic/pharmacodynamic model assessed as effect on bacterial count at 600 mg, bid administered as 0.5 hr infusion; assay type: functional; method in brief: as §1
# Enterococcus faecalis [6] = assay: Bactericidal activity against 48 hrs peripheral compartment culture samples of Enterococcus faecalis Ef1497 in two-compartment pharmacokinetic/pharmacodynamic model assessed as effect on bacterial count at 800 mg, bid administered as 0.5 hr infusion; assay type: functional; method in brief: as §1
# Enterococcus faecalis [7] = assay: Bactericidal activity against 13 hrs peripheral compartment culture samples of Enterococcus faecalis Ef1497 MutM3 in two-compartment pharmacokinetic/pharmacodynamic model assessed as effect on bacterial count at 200 mg, bid administered as 0.5 hr infusion; assay type: functional; method in brief: as §1
# Enterococcus faecalis [8] = assay: Bactericidal activity against 24 hrs peripheral compartment culture samples of Enterococcus faecalis Ef1497 MutM3 in two-compartment pharmacokinetic/pharmacodynamic model assessed as effect on bacterial count at 200 mg, bid administered as 0.5 hr infusion; assay type: functional; method in brief: as §1
# Enterococcus faecalis [9] = assay: Bactericidal activity against 48 hrs peripheral compartment culture samples of Enterococcus faecalis Ef1497 MutM3 in two-compartment pharmacokinetic/pharmacodynamic model assessed as effect on bacterial count at 600 mg, bid administered as 0.5 hr infusion; assay type: functional; method in brief: as §1
# [10] = Cmax in two-compartment pharmacokinetic/pharmacodynamic model at 800 mg, bid administered as 0.5 hrs infusion; assay type: ADME, organism-based; parameters: dose 800 mg; conditions: iv
# [11] = Residual concentration at the end of the administration interval in two-compartment pharmacokinetic/pharmacodynamic model at 200 mg, bid administered as 0.5 hrs infusion; assay type: ADME; conditions: iv, read-out: Drug uptake
# [12] = AUC in two-compartment pharmacokinetic/pharmacodynamic model at 600 mg, bid administered as 0.5 hrs infusion; assay type: ADME; conditions: iv
# [13] = AUC in two-compartment pharmacokinetic/pharmacodynamic model at 800 mg, bid administered as 0.5 hrs infusion; assay type: ADME; conditions: iv
# [14] = Total clearance in two-compartment pharmacokinetic/pharmacodynamic model at 800 mg, bid administered as 0.5 hrs infusion; assay type: ADME, organism-based; conditions: iv
# Staphylococcus aureus [15] = assay: Bactericidal activity against 2 hrs peripheral compartment culture samples of Staphylococcus aureus RN4220 in two-compartment pharmacokinetic/pharmacodynamic model assessed as effect on bacterial count at 600 mg, bid administered as 0.5 hr infusion; assay type: functional; method in brief: as §1
# Staphylococcus aureus [16] = assay: Bactericidal activity against 24 hrs peripheral compartment culture samples of Staphylococcus aureus RN4220 in two-compartment pharmacokinetic/pharmacodynamic model assessed as effect on bacterial count at 600 mg, bid administered as 0.5 hr infusion; assay type: functional; method in brief: as §1
# [17] = test system: Staphylococcus aureus subsp. aureus RN4220; assay: AUBC (0 to 24 hrs) in Staphylococcus aureus RN4220 in two-compartment pharmacokinetic/pharmacodynamic model at 600 mg, bid administered as 0.5 hr infusion for 2 days; assay type: functional
# Method in brief: (§2)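 Hollow-fibre two-compartment model in cation-adjusted, protein-free MH broth at 37°C. Human total-plasma linezolid profile simulated as 0.5-h infusion every 12 h for 48 h. Concentrated 18-h culture injected into the peripheral compartment 3 h before first sample, giving about 10^8 (E. faecalis) or 10^9 (S. aureus) CFU/ml. Viable counts by dilution plating over 0–24 h. Area indices calculated versus growth control curve. Duplicate runs.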
# [18] = test system: Staphylococcus aureus subsp. aureus RN4220; assay: ABBC (0 to 24 hrs) in Staphylococcus aureus RN4220 in two-compartment pharmacokinetic/pharmacodynamic model at 600 mg, bid administered as 0.5 hr infusion for 2 days; method in brief: as §2
# Enterococcus faecalis [19] = assay: ABBC (0 to 24 hrs) in Enterococcus faecalis Ef1497 MutM3 in two-compartment pharmacokinetic/pharmacodynamic model at 200 mg, bid administered as 0.5 hr infusion for 2 days; assay type: functional; method in brief: as §2
# [20] = Cmax in two-compartment pharmacokinetic/pharmacodynamic model at 800 mg, bid administered as 0.5 hr infusion over 24 hrs; assay type: ADME, organism-based; parameters: dose 800 mg; conditions: iv
# [21] = Tmax in two-compartment pharmacokinetic/pharmacodynamic model at 200 mg, bid administered as 0.5 hr infusion over 24 hrs; assay type: ADME, organism-based; conditions: iv
# Method in brief: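 Two-compartment in vitro hollow-fibre model in cation-adjusted, protein-free Mueller-Hinton broth at 37°C. Human total-plasma linezolid profile simulated as 0.5-h infusion every 12 h for 48 h, computer-controlled syringe pump into central compartment. […] Peripheral samples assayed by validated HPLC-UV (quantification limit 0.39 μg/ml). Tmax read directly from concentration-time profiles. Run in duplicate.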
# [22] = Mean residence time in two-compartment pharmacokinetic/pharmacodynamic model at 200 mg, bid administered as 0.5 hr infusion over 24 hrs; assay type: ADME, organism-based; conditions: in vivo, iv
# [23] = AUC in two-compartment pharmacokinetic/pharmacodynamic model at 200 mg, bid administered as 0.5 hr infusion over 24 hrs; assay type: ADME; parameters: dose 200 mg, time < 24 hr; conditions: in vivo, iv
# [24] = AUC in two-compartment pharmacokinetic/pharmacodynamic model at 600 mg, bid administered as 0.5 hr infusion over 24 hrs; assay type: ADME; parameters: dose 600 mg, time < 24 hr; conditions: in vivo, iv
# [25] = Volume of distribution at steady state in two-compartment pharmacokinetic/pharmacodynamic model at 800 mg, bid administered as 0.5 hr infusion over 24 hrs; assay type: ADME, organism-based; conditions: iv, read-out: Vdss
# in vivo [26] = conditions: iv, 600 mg
# in vivo [27] = conditions: iv, 800 mg
# in vitro = conditions: two-compartment pharmacokinetic/pharmacodynamic model, iv, 800 mg
# [28] = Volume of distribution at steady state in two-compartment pharmacokinetic/pharmacodynamic model bid administered as 0.5 hr infusion over 24 hrs; conditions: in vivo, iv; read-out: Vdss
smiles,measurement,setting,value
CC(=O)NC[C@H]1CN(c2ccc(N3CCOCC3)c(F)c2)C(=O)O1 [LINEZOLID],log10CFU/ml,Staphylococcus aureus [1],0.02
same,log10CFU/ml,Staphylococcus aureus [2],0.02
same,log10CFU/ml,Staphylococcus aureus [3],0.74
same,log10CFU/ml,Enterococcus faecalis [4],0.83
same,log10CFU/ml,Enterococcus faecalis [5],0.1
same,log10CFU/ml,Enterococcus faecalis [6],-1.16
same,log10CFU/ml,Enterococcus faecalis [7],0.23
same,log10CFU/ml,Enterococcus faecalis [8],0.52
same,log10CFU/ml,Enterococcus faecalis [9],0.45
same,Cmax,[10],19200 ng/mL
same,concentration at 0.5 h,[11],390 ng/mL
same,AUC at 0.5 h,[12],43000 ng·h/mL
same,AUC at 0.5 h,[13],38200 ng·h/mL
same,clearance,[14],287 mL/min
same,log10CFU/ml,Staphylococcus aureus [15],-0.26
same,log10CFU/ml,Staphylococcus aureus [16],-0.17
same,AUBC,[17],229.4 log10CFU/ml.hr
same,ABBC,[18],-1.21 log10CFU/ml.hr
same,ABBC,Enterococcus faecalis [19],2.32 log10CFU/ml.hr
same,Cmax,[20],19500 ng/mL
same,Tmax,[21],0.5 h
same,MRT,[22],7.95 h
same,AUC at 24 h,[23],10100 ng·h/mL
same,AUC at 24 h,[24],35400 ng·h/mL
same,Vd,[25],89.3 L
same,half-life,in vivo [26],6.18 h
same,half-life,in vivo [27],5.2 h
same,half-life at 0.5 h,in vitro,5.01 h
same,Vd,[28],100 L
